pEC50, pIC50: −log10 of the molar value. Where a SMILES comes first, the peptide text is derived from it. [ ]: non-standard residue; d: D form. 2Nal = N[C@@H](Cc1ccc2ccccc2c1)C(=O)O; Pip = O=C(O)[C@@H]1CCCCN1; dPip = O=C(O)[C@H]1CCCCN1; βAla = NCCC(=O)O
Assays:
[1] = target: T1, Atypical chemokine receptor 3 (Homo sapiens, UniProt P25106); test: Inhibition of [125I]SDF-1alpha binding to CXCR7 (unknown origin) expressed in CHO cell membranes incubated for 1 hr by radioligand displacement assay
Outline: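 Scintillation proximity binding: receptor membranes (10−20 µg/well) on WGA beads (0.25 mg/well) incubated with peptide and [125I]-SDF-1α (0.20 nM for CXCR4, 0.25 nM for CXCR7). Room temperature, 1 h. Bound radioactivity counted 1 min/well. IC50 taken from inhibition of tracer binding.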

[2] = target: C-X-C chemokine receptor type 4 (Homo sapiens, UniProt P61073); test: Inhibition of [125I]SDF-1alpha binding to CXCR4 (unknown origin) expressed in HEK293 cell membranes incubated for 1 hr by radioligand displacement assay
Chain of C-X-C chemokine receptor type 4 (P61073 whole entry): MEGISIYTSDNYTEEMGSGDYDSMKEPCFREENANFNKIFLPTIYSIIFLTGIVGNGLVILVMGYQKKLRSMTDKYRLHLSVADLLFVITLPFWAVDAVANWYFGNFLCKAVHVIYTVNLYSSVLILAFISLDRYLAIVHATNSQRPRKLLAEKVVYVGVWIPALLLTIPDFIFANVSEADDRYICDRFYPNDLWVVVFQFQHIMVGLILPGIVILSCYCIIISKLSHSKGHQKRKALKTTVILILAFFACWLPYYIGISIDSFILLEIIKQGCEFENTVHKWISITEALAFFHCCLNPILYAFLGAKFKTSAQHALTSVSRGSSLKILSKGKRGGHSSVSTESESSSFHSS

[3] = target: T1, Atypical chemokine receptor 3; test: Agonist activity at CXCR7 (unknown origin) expressed in HEK293E cells co-transfected with receptor-eYFP construct and beta-arrestin2-Rluc assessed as induction of receptor-mediated beta-arrestin recruitment by BRET assay; format: cell-based; conditions: for pEC50: read-out: EC50; for EC50: read-out: pEC50 (converted)
Outline: (§1)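 Transient co-transfection of HEK293E cells with 1 µg receptor-eYFP plus 0.05 µg β-arrestin2-Rluc, made up to 2 µg/well with empty vector. Cells cultured overnight, seeded on poly(D-lysine) plates and grown 24 h more. Ligand added in BRET buffer (PBS, 0.5 mM MgCl2, 0.01% BSA), 5 min at 37 °C, then coelenterazine h 5 µM final. Read 30 min after ligand addition. Net BRET = YFP (510–550 nm)/Rluc (460–500 nm) minus Rluc-only background.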

[4] = target: T1, Atypical chemokine receptor 3; test: Agonist activity at wild type CXCR7 (unknown origin) expressed in HEK293E cells co-transfected with receptor-eYFP construct and beta-arrestin2-Rluc assessed as induction of receptor-mediated beta-arrestin recruitment by BRET assay; format: cell-based; conditions: for pEC50: read-out: EC50; for EC50: read-out: pEC50 (converted); outline: as §1
[5] = target: Atypical chemokine receptor 3 (Homo sapiens, UniProt P25106, D179N); test: Agonist activity at CXCR7 D179N mutant (unknown origin) expressed in HEK293E cells co-transfected with receptor-eYFP construct and beta-arrestin2-Rluc assessed as induction of receptor-mediated beta-arrestin recruitment by BRET assay; format: cell-based; conditions: for pEC50: read-out: EC50; outline: as §1
Chain of Atypical chemokine receptor 3 (Homo sapiens, UniProt P25106, D179N) (P25106 whole entry D179N): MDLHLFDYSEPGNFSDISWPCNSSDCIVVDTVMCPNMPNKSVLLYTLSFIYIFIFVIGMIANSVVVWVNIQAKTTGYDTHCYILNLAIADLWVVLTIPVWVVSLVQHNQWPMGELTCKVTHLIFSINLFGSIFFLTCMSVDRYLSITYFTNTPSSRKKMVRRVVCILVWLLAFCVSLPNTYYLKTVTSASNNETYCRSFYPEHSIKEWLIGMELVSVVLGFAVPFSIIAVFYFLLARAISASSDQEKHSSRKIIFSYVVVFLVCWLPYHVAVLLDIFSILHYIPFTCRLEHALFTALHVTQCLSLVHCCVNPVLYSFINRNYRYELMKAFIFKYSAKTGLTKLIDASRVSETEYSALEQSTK

[6] = target: Atypical chemokine receptor 3 (Homo sapiens, UniProt P25106, S198R); test: Agonist activity at CXCR7 S198R mutant (unknown origin) expressed in HEK293E cells co-transfected with receptor-eYFP construct and beta-arrestin2-Rluc assessed as induction of receptor-mediated beta-arrestin recruitment by BRET assay; format: cell-based; outline: as §1
Chain of Atypical chemokine receptor 3 (Homo sapiens, UniProt P25106, S198R) (P25106 whole entry S198R): as the sequence (P25106 whole entry D179N) above, with N179D, S198R counted along it

[7] = target: Atypical chemokine receptor 3 (Homo sapiens, UniProt P25106, D275N); test: Agonist activity at CXCR7 D275N mutant (unknown origin) expressed in HEK293E cells co-transfected with receptor-eYFP construct and beta-arrestin2-Rluc assessed as induction of receptor-mediated beta-arrestin recruitment by BRET assay; format: cell-based; outline: as §1
Chain of Atypical chemokine receptor 3 (Homo sapiens, UniProt P25106, D275N) (P25106 whole entry D275N): as the sequence (P25106 whole entry D179N) above, with N179D, D275N counted along it

T1 sequence (P25106 whole entry): as the sequence (P25106 whole entry D179N) above, with N179D counted along it

pIC50 [1] | pIC50 [2] | Structure (SMILES) | also measured
5.82 | < 4.52 | N=C(N)NCCC[C@@H]1NC(=O)[C@H](CCCNC(=N)N)NC(=O)[C@@H](Cc2ccc(O)cc2)NC(=O)[C@@H]2CCCN2C(=O)[C@H](Cc2ccc3ccccc3c2)NC1=O | pEC50 [3]: 7.13; pEC50 [4]: 6.72; EC50 [4]: 0.126 µM; pEC50 [5]: 5.46; EC50 ([5]; read-out: pEC50 (converted)): 3.98 µM; pEC50 [6]: 6.44; pEC50 [7]: 5.82
< 4.52 | < 4.52 | N=C(N)NCCC[C@@H]1NC(=O)[C@H](CCCNC(=N)N)NC(=O)[C@@H](Cc2ccc(O)cc2)NC(=O)[C@H]2CCCN2C(=O)[C@H](Cc2ccc3ccccc3c2)NC1=O | 
4.82 | < 4.52 | C[C@H]1C(=O)N[C@H](Cc2ccc(O)cc2)C(=O)N[C@@H](CCCNC(=N)N)C(=O)N[C@@H](CCCNC(=N)N)C(=O)N[C@@H](Cc2ccc3ccccc3c2)C(=O)N1C | 
< 4.52 | 5.34 | C[C@@H]1C(=O)N[C@H](Cc2ccc(O)cc2)C(=O)N[C@@H](CCCNC(=N)N)C(=O)N[C@@H](CCCNC(=N)N)C(=O)N[C@@H](Cc2ccc3ccccc3c2)C(=O)N1C | 
< 4.52 | < 4.52 | N=C(N)NCCC[C@@H]1NC(=O)[C@H](Cc2ccc(O)cc2)NC(=O)[C@@H]2CCCN2C(=O)[C@H](Cc2ccc3ccccc3c2)NC(=O)[C@H](CCCNC(=N)N)NC1=O | 
5.34 | < 4.52 | N=C(N)NCCC[C@@H]1NC(=O)[C@@H](CCCNC(=N)N)NC(=O)[C@@H](Cc2ccc(O)cc2)NC(=O)[C@@H]2CCCN2C(=O)[C@H](Cc2ccc3ccccc3c2)NC1=O | 
< 4.52 | < 4.52 | N=C(N)NCCC[C@@H]1NC(=O)[C@@H](Cc2ccc(O)cc2)NC(=O)[C@@H]2CCCN2C(=O)[C@H](Cc2ccc3ccccc3c2)NC(=O)[C@@H](CCCNC(=N)N)NC1=O | 
< 4.52 | < 4.52 | N=C(N)NCCC[C@@H]1NC(=O)[C@H](CCCNC(=N)N)NC(=O)[C@@H](Cc2ccc(O)cc2)NC(=O)[C@@H]2CCCN2C(=O)[C@@H](Cc2ccc3ccccc3c2)NC1=O | 
4.74 | < 4.52 | CN1C(=O)[C@@H]2CCCN2C(=O)[C@H](Cc2ccc3ccccc3c2)NC(=O)[C@H](CCCNC(=N)N)NC(=O)[C@H](CCCNC(=N)N)NC(=O)[C@H]1Cc1ccc(O)cc1 | 
5.62 | < 4.52 | CN1C(=O)[C@@H](Cc2ccc(O)cc2)NC(=O)[C@@H]2CCCN2C(=O)[C@H](Cc2ccc3ccccc3c2)NC(=O)[C@H](CCCNC(=N)N)NC(=O)[C@@H]1CCCNC(=N)N | 
6.10 | < 4.52 | CN1C(=O)[C@H](CCCNC(=N)N)NC(=O)[C@@H](Cc2ccc(O)cc2)NC(=O)[C@@H]2CCCN2C(=O)[C@H](Cc2ccc3ccccc3c2)NC(=O)[C@@H]1CCCNC(=N)N | pEC50 [3]: 7.02; pEC50 [4]: 6.62; EC50 [4]: 0.158 µM; pEC50 [5]: 5.70; pEC50 [6]: 6.44; pEC50 [7]: 6.19
5.47 | < 4.52 | CN1C(=O)[C@H](CCCNC(=N)N)NC(=O)[C@H](CCCNC(=N)N)NC(=O)[C@@H](Cc2ccc(O)cc2)NC(=O)[C@@H]2CCCN2C(=O)[C@@H]1Cc1ccc2ccccc2c1 | 
4.64 | < 4.52 | CN1C(=O)[C@@H]2CCCN2C(=O)[C@H](Cc2ccc3ccccc3c2)NC(=O)[C@H](CCCNC(=N)N)NC(=O)[C@H](CCCNC(=N)N)NC(=O)[C@@H]1Cc1ccc(O)cc1 | 
4.89 | < 4.52 | CN1C(=O)[C@@H](Cc2ccc(O)cc2)NC(=O)[C@@H]2CCCN2C(=O)[C@H](Cc2ccc3ccccc3c2)NC(=O)[C@H](CCCNC(=N)N)NC(=O)[C@H]1CCCNC(=N)N | 
5.34 | < 4.52 | CN1C(=O)[C@H](CCCNC(=N)N)NC(=O)[C@@H](Cc2ccc(O)cc2)NC(=O)[C@@H]2CCCN2C(=O)[C@H](Cc2ccc3ccccc3c2)NC(=O)[C@H]1CCCNC(=N)N | 
< 4.52 | < 4.52 | CN1C(=O)[C@H](CCCNC(=N)N)NC(=O)[C@H](CCCNC(=N)N)NC(=O)[C@@H](Cc2ccc(O)cc2)NC(=O)[C@@H]2CCCN2C(=O)[C@H]1Cc1ccc2ccccc2c1 | 
< 4.52 | < 4.52 | C[C@H]1NC(=O)[C@@H]2CCCN2C(=O)[C@H](Cc2ccc3ccccc3c2)NC(=O)[C@H](CCCNC(=N)N)N(C)C(=O)[C@H](CCCNC(=N)N)NC1=O | 
4.80 | < 4.52 | C[C@@H]1NC(=O)[C@@H](Cc2ccc(O)cc2)NC(=O)[C@@H]2CCCN2C(=O)[C@H](Cc2ccc3ccccc3c2)NC(=O)[C@H](CCCNC(=N)N)N(C)C1=O | 
4.96 | < 4.52 | C[C@H]1C(=O)N[C@@H](Cc2ccc3ccccc3c2)C(=O)N2CCC[C@H]2C(=O)N[C@H](Cc2ccc(O)cc2)C(=O)N[C@@H](CCCNC(=N)N)C(=O)N1C | 
< 4.52 | < 4.52 | C[C@@H]1NC(=O)[C@H](CCCNC(=N)N)N(C)C(=O)[C@H](CCCNC(=N)N)NC(=O)[C@@H](Cc2ccc(O)cc2)NC(=O)[C@@H]2CCCN2C1=O | 
< 4.52 |  | N=C(N)NCCC[C@@H]1NC(=O)[C@H](CCCNC(=N)N)NC(=O)[C@@H](Cc2ccc(O)cc2)NC(=O)CNC(=O)[C@H](Cc2ccc3ccccc3c2)NC1=O | pEC50 [3]: 5.62; EC50 [3]: 2 µM
4.74 | 4.64 | C[C@@H]1NC(=O)[C@H](Cc2ccc3ccccc3c2)NC(=O)[C@H](CCCNC(=N)N)NC(=O)[C@H](CCCNC(=N)N)NC(=O)[C@@H](Cc2ccc(O)cc2)NC1=O (cyclo([2Nal]A[dY]RR)) | 
4.89 | < 4.52 | N=C(N)NCCC[C@@H]1NC(=O)[C@H](CCCNC(=N)N)NC(=O)[C@@H](Cc2ccc(O)cc2)NC(=O)[C@@H]2CCCCN2C(=O)[C@H](Cc2ccc3ccccc3c2)NC1=O (cyclo([2Nal][Pip][dY]RR)) | 
5.77 |  | CC[C@H](C)[C@@H]1NC(=O)[C@H]([C@@H](C)O)NC(=O)[C@H]2CCCN2C(=O)[C@H](Cc2ccc3ccccc3c2)NC(=O)[C@H](CCCNC(=N)N)NC(=O)[C@@H](CCCNC(=N)N)NC1=O (cyclo([2Nal][dP]TI[dR]R)) | pEC50 [3]: 7.44; EC50 [3]: 0.0316 µM
< 4.52 | < 4.52 | N=C(N)NCCC[C@@H]1NC(=O)[C@H](CCCNC(=N)N)NC(=O)[C@@H](Cc2ccc(O)cc2)NC(=O)[C@H]2CCCCN2C(=O)[C@H](Cc2ccc3ccccc3c2)NC1=O (cyclo([2Nal][dPip][dY]RR)) | 
< 4.52 | 5.22 | N=C(N)NCCC[C@@H]1NC(=O)[C@H](CCCNC(=N)N)NC(=O)[C@@H](Cc2ccc(O)cc2)NC(=O)CCNC(=O)[C@H](Cc2ccc3ccccc3c2)NC1=O (cyclo([2Nal][βAla][dY]RR)) | 
< 4.52 | 5.66 | C[C@H]1NC(=O)[C@H](Cc2ccc3ccccc3c2)NC(=O)[C@H](CCCNC(=N)N)NC(=O)[C@H](CCCNC(=N)N)NC(=O)[C@@H](Cc2ccc(O)cc2)NC1=O (cyclo([dY]RR[2Nal][dA])) | 

Reference: ChEMBL document CHEMBL3580653, “Development of novel CXC chemokine receptor 7 (CXCR7) ligands: selectivity switch from CXCR4 antagonists with a cyclic pentapeptide scaffold” (J Med Chem, 2015)
